pEC50, pIC50: −log10 of the molar value. In brackets after ≈: the same amount, converted by molar mass.
How the values were obtained:
[1] = molecular target: T1, Cytochrome P450 1A2 (Homo sapiens, UniProt P05177); assay: Inhibition of human CYP1A2; format: ADME
T1 sequence (P05177 whole entry): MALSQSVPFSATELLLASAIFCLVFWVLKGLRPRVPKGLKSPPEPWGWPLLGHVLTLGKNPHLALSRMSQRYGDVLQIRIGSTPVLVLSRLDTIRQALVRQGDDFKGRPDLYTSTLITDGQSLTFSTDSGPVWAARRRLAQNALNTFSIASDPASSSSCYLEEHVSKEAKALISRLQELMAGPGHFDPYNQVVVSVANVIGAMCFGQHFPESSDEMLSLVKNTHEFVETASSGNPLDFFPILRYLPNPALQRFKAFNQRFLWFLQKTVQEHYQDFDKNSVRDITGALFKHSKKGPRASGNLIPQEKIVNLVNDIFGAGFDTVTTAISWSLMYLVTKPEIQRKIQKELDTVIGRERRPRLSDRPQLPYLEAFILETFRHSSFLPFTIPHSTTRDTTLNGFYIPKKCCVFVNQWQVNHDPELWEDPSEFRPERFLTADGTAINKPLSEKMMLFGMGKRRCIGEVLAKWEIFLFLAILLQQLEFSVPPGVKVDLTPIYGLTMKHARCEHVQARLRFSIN

[2] = system: Plasmodium falciparum; assay: Antiplasmodial activity against Plasmodium falciparum 3D7; format: functional, organism-based
Procedure, shortened: (§1)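 P. falciparum cultures (lab strain 3D7; multidrug-resistant Southeast Asian isolate Dd2) were exposed to compound for 72 h. Parasite viability was read out by DAPI staining.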

[3] = molecular target: Cytochrome P450 2D6 (Homo sapiens, UniProt P10635); assay: Inhibition of human CYP2D6; format: ADME
Chain of Cytochrome P450 2D6 (P10635 whole entry): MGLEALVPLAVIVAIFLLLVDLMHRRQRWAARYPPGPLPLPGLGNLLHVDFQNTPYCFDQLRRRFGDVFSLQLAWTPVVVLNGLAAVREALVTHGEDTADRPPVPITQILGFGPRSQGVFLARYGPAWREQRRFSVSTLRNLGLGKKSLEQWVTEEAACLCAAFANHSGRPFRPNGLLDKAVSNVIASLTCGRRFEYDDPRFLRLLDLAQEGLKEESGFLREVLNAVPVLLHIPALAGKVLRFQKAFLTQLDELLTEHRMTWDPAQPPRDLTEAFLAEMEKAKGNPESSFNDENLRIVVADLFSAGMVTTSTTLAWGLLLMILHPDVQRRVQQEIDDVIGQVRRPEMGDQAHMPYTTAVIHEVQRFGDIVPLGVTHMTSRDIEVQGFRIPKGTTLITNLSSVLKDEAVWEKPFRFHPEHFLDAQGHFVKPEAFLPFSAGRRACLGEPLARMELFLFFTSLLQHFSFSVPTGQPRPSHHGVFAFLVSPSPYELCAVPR

[4] = Lipophilicity, log D of the compound; format: physicochemical; conditions: octanol/water
Procedure, shortened: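 Log D was measured at pH 7.4 as the partitioning of compound between an aqueous layer and a second phase.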

[5] = system: Plasmodium falciparum; assay: Antiplasmodial activity against Plasmodium falciparum Dd2; format: functional, organism-based; procedure, shortened: as §1
[6] = Cytotoxicity against human RPTEC after 4 days by alamar blue assay; format: cell-based; conditions: RPTEC cells, read-out: LC50
[7] = molecular target: Cytochrome P450 2C19 (Homo sapiens, UniProt P33261); assay: Inhibition of human CYP2C19; format: ADME
Chain of Cytochrome P450 2C19 (P33261 whole entry): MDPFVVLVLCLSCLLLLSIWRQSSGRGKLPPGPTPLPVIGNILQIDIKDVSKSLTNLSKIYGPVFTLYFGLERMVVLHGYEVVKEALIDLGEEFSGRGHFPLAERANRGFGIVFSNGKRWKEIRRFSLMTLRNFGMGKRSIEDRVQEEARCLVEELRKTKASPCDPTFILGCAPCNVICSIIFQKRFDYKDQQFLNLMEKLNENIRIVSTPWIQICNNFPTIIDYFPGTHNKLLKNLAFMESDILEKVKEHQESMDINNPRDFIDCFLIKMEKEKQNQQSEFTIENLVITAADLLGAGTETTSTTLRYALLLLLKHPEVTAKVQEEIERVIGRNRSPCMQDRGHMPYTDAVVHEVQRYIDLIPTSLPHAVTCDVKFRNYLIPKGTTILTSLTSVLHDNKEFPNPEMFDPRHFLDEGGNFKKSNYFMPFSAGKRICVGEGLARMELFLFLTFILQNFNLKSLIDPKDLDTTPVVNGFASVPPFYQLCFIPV

[8] = molecular target: Cytochrome P450 2C9 (Homo sapiens, UniProt P11712); assay: Inhibition of human CYP2C9; format: ADME
Chain of Cytochrome P450 2C9 (P11712 whole entry): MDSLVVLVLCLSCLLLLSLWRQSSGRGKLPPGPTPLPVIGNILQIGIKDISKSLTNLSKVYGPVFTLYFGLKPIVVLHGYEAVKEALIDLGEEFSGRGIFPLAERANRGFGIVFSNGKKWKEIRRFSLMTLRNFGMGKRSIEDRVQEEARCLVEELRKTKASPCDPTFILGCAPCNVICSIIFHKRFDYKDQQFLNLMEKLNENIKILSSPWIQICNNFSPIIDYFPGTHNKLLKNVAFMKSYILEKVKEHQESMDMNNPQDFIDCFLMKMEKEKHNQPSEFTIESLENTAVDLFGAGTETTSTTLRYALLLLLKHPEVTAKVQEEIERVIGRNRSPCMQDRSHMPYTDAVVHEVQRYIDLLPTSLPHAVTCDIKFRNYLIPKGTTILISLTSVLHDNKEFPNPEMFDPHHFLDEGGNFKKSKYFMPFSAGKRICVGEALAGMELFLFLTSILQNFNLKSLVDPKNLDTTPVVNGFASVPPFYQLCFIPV

[9] = Solubility at pH 7.4; format: physicochemical; conditions: buffer
[10] = molecular target: Cytochrome P450 3A4 (Homo sapiens, UniProt P08684); assay: Inhibition of human CYP3A4; format: ADME
Chain of Cytochrome P450 3A4 (P08684 whole entry): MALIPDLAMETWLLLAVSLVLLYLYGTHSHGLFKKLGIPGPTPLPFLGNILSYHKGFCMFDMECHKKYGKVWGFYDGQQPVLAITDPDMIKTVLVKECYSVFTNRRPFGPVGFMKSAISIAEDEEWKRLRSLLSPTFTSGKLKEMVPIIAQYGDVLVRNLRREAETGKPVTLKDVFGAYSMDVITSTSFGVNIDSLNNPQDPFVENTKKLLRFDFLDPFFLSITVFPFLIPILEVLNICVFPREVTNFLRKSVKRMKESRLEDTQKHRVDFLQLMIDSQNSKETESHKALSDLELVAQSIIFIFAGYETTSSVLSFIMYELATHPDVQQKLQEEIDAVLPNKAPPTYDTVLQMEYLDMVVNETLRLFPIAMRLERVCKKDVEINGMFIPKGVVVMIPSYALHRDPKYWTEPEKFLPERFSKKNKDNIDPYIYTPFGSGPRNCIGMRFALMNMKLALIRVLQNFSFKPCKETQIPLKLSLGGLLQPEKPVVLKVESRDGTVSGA

[11] = Cytotoxicity against human NHDF after 4 days by alamar blue assay; format: cell-based; conditions: NHDF cells, read-out: LC50
[12] = system: Liver microsomes; assay: Intrinsic clearance in rat liver microsomes measured […]; format: ADME, Microsome
[13] = system: Liver microsomes; assay: Intrinsic clearance in human liver microsomes measured […]; format: ADME, Microsome
[14] = molecular target: Voltage-gated inwardly rectifying potassium channel KCNH2 (Homo sapiens, UniProt Q12809); assay: Inhibition of human ERG channel
Chain of Voltage-gated inwardly rectifying potassium channel KCNH2 (Q12809 whole entry): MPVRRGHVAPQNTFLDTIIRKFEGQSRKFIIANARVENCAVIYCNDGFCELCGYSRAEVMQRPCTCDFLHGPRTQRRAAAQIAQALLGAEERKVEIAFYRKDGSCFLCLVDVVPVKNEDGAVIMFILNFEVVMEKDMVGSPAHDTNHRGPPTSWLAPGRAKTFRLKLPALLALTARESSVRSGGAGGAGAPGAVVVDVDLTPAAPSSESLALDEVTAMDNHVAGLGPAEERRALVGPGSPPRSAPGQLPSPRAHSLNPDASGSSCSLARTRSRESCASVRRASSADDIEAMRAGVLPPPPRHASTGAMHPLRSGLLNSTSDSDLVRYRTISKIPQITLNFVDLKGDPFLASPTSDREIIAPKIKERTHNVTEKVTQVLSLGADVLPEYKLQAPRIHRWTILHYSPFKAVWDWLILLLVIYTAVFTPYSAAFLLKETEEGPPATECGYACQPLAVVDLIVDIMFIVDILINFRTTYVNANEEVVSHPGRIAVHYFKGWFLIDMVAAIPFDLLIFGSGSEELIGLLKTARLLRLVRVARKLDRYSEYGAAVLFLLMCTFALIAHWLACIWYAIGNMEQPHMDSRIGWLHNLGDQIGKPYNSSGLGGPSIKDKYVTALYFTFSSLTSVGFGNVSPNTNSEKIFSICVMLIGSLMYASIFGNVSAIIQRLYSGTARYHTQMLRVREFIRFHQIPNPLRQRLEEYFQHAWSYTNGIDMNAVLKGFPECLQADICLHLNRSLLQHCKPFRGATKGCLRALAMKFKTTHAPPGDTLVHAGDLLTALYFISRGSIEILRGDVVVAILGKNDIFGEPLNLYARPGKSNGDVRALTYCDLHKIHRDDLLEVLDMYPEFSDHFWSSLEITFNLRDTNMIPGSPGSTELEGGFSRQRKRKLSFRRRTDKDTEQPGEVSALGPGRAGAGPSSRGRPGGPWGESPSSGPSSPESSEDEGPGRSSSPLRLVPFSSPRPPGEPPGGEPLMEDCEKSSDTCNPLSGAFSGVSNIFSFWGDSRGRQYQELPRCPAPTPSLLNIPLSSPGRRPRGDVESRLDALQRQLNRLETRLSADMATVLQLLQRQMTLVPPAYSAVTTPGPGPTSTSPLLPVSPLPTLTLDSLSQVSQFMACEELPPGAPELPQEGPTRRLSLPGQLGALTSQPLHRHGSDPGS

| Structure (SMILES) | pEC50 [2] | pEC50 [5] | further results |
| --- | --- | --- | --- |
| Cc1cc(NC2CCCCC2)nc(NCc2ccccc2)n1 | 7.10 | 6.60 | pIC50 [1]: 5.51; pIC50 [3]: 5.38; logD [4]: 3.9; CC50 at 96 h [6]: 7500 nM; pIC50 [7]: < 5.30; pIC50 [8]: < 5.30; solubility [9]: 26 µg/mL (≈ 87.7 µM); pIC50 [10]: < 5.30; CC50 at 96 h [11]: 7500 nM |
| COc1cc(CNc2nc(C)cc(NCc3ccccc3)n2)cc(OC)c1OC | 6.11 | 6.03 | – |
| Cc1cc(Nc2ccccc2)nc(N2CCCN(C)CC2)n1 | – | – | logD [4]: 1.7 |
| Cc1cc(NC2CCCCC2)nc(NC2CCCCC2)n1 | – | 6.68 | – |
| Cc1cc(NCc2ccccc2)nc(NCC23CC4CC(CC(C4)C2)C3)n1 | 6.39 | 6.40 | – |
| Cc1cc(N(C)C2CCCCC2)nc(N[C@@H](C)c2ccccc2)n1 | 6.23 | 6.16 | – |
| CCCCCCCNc1nc(C)cc(NC2CCCCC2)n1 | – | 6.68 | – |
| Cc1cc(NC(C)C)nc(NCC23CC4CC(CC(C4)C2)C3)n1 | – | 6.57 | – |
| Cc1cc(N2CCCN(C(=O)OC(C)(C)C)CC2)nc(NC2CCN(Cc3ccccc3)CC2)n1 | – | – | logD [4]: 2.7 |
| Cc1cc(Nc2ccccc2)nc(NCc2ccc3c(ccn3C)c2)n1 | 6.46 | 6.23 | – |
| Cc1cc(N2CCCNCC2)nc(NC2CCN(Cc3ccccc3)CC2)n1 | – | – | logD [4]: -0.15 |
| Cc1cc(NC2CCCCC2)nc(NC2CCN(Cc3ccccc3)CC2)n1 | – | 6.60 | – |
| Cc1cc(NC2CCN(Cc3ccccc3)CC2)nc(N2CCCN(C)CC2)n1 | – | – | logD [4]: 1 |
| Cc1cc(NC(C)C)nc(Nc2ccccc2)n1 | – | 5.82 | – |
| Cc1cc(NC2CCCCC2)nc(N[C@@H](C)c2ccccc2)n1 | 6.92 | 6.30 | – |
| Cc1cc(NCc2ccccc2)nc(NC2CCCCC2)n1 | 6.37 | 5.90 | – |
| Cc1cc(NC2CCCCC2)nc(N(C)Cc2ccccc2)n1 | < 5.00 | < 5.00 | – |
| Cc1cc(NC2CCN(Cc3ccccc3)CC2)nc(N2CCCN(C(=O)OC(C)(C)C)CC2)n1 | – | – | logD [4]: 2.77 |
| Cc1cc(Nc2ccccc2)nc(NCc2ccccn2)n1 | – | 5.67 | clearance [12]: 114 µL/min/mg; clearance [13]: 70 µL/min/mg |

| Structure (SMILES) | pEC50 [2] | pEC50 [5] | further results |
| --- | --- | --- | --- |
| CCCCCCCNc1nc(C)cc(NC(C)C)n1 | – | 6.51 | – |
| Cc1cc(Nc2ccccc2)nc(NCc2ccc3c(c2)OCO3)n1 | 6.96 | 6.44 | pIC50 [14]: 5.02; clearance [12]: > 119 µL/min/mg; clearance [13]: 31.3 µL/min/mg |
| Cc1cc(NCc2ccccc2)nc(NCCN2CCCC2)n1 | 5.97 | 5.84 | – |
| Cc1cc(NC(C)C)nc(NCc2ccc3c(ccn3C)c2)n1 | – | 5.91 | – |
| FC(F)(F)c1cc(Nc2ccccc2)nc(NCc2ccccn2)n1 | – | – | pIC50 [14]: 4.40; clearance [12]: > 119 µL/min/mg; clearance [13]: > 99 µL/min/mg |
| Cc1cc(NC2CCCCC2)nc(NCc2ccc3c(c2)OCO3)n1 | – | 6.70 | – |
| Cc1cc(NC2CCCCC2)nc(Nc2ccccn2)n1 | < 6.00 | < 5.70 | – |
| Cc1cc(NC(C)C)nc(NC2CCCCC2)n1 | – | 6.41 | – |
| Cc1cc(Nc2ccccc2)nc(NCc2ccccc2)n1 | 6.92 | 7.05 | clearance [12]: > 119 µL/min/mg; clearance [13]: 55.2 µL/min/mg |
| Cc1cc(Nc2ccccc2)nc(N2CCCN(C(=O)OC(C)(C)C)CC2)n1 | – | – | logD [4]: 3.95 |
| Cc1cc(NC2CCCCC2)nc(NC(C)C)n1 | – | 6.13 | – |
| Cc1cc(NC(C)C)nc(NC2CCN(Cc3ccccc3)CC2)n1 | – | 6.09 | – |
| Cc1cc(NC(C)C)nc(NCc2ccc3c(c2)OCO3)n1 | – | 6.08 | – |
| Cc1cc(N(C)C2CCCCC2)nc(N(C)Cc2ccccc2)n1 | < 5.00 | < 5.00 | – |
| Cc1cc(NC(C)C)nc(NC(C)C)n1 | – | 5.37 | – |
| Cc1cc(NC2CCCCC2)nc(N[C@H](C)c2ccccc2)n1 | 7.05 | 6.38 | – |
| COc1cc(CNc2nc(C)cc(NC(C)C)n2)cc(OC)c1OC | – | 5.72 | – |
| Cc1cc(Nc2ccccc2)nc(NCCN2CCCC2)n1 | 5.84 | 5.91 | – |
| Cc1cc(NC2CCCCC2)nc(NCCN2CCCC2)n1 | – | 5.56 | – |

| Structure (SMILES) | pEC50 [2] | pEC50 [5] | further results |
| --- | --- | --- | --- |
| COc1cc(CNc2nc(C)cc(NC3CCCCC3)n2)cc(OC)c1OC | – | 6.59 | – |
| Cc1cc(Nc2ccccc2)nc(N2CCCNCC2)n1 | – | – | logD [4]: 0.51 |
| Cc1cc(N2CCCN(C)CC2)nc(NC2CCN(Cc3ccccc3)CC2)n1 | – | – | logD [4]: 1 |
| Cc1cc(NCc2ccccc2)nc(NC2CCN(Cc3ccccc3)CC2)n1 | 6.80 | 6.80 | – |
| Cc1cc(NC2CCN(Cc3ccccc3)CC2)nc(N2CCCNCC2)n1 | – | – | logD [4]: -0.17 |
| Cc1cc(NC2CCCCC2)nc(NCC23CC4CC(CC(C4)C2)C3)n1 | – | 6.43 | – |
| FC(F)(F)c1cc(Nc2ccncc2)nc(NCc2ccc3c(c2)OCO3)n1 | – | – | pIC50 [14]: 3.87 |
| Cc1cc(NC(C)C)nc(NCCN2CCCC2)n1 | – | < 5.30 | – |
| Cc1cc(Nc2ccccc2)nc(NC(C)C)n1 | 6.55 | 6.12 | – |
| Cc1cc(NC2CCCCC2)nc(Nc2ccccc2)n1 | – | 6.64 | – |
| Cc1cc(NCc2ccccc2)nc(NC(C)C)n1 | 5.84 | 5.98 | – |
| CCCCCCCNc1nc(C)cc(Nc2ccccc2)n1 | 7.05 | 7.05 | – |
| Cc1cc(N(C)C2CCCCC2)nc(NCc2ccccc2)n1 | 6.17 | 5.99 | – |
| Cc1cc(NC2CCCCC2)nc(NCc2ccc3c(ccn3C)c2)n1 | – | 6.62 | – |
| FC(F)(F)c1cc(Nc2ccccc2)nc(NCc2ccncc2)n1 | – | – | clearance [12]: > 119 µL/min/mg; clearance [13]: 56.2 µL/min/mg |
| Cc1cc(N(C)C2CCCCC2)nc(N[C@H](C)c2ccccc2)n1 | 6.20 | 6.03 | – |
| Cc1cc(NC(C)C)nc(NCc2ccccc2)n1 | – | 6.46 | – |
| Cc1cc(NCc2ccccc2)nc(Nc2ccccc2)n1 | 6.07 | 5.99 | – |

— ChEMBL document CHEMBL1153120, “Synthesis and antiplasmodial activity of novel 2,4-diaminopyrimidines” (Bioorg Med Chem Lett, 2010)
